Experimental findings from ChEMBL document CHEMBL4152256, “Structure-activity relationship of new antimalarial 1-aryl-3-susbtituted propanol derivatives: Synthesis, preliminary toxicity profiling, parasite life cycle stage studies, target exploration, and targeted delivery” (Eur J Med Chem, 2018) are described below.

The source made the active and inactive calls. The calls are words filed in the database; no cut-off is given here.

The nature of data set [1]: Selectivity index, ratio of CC50 for human HepG2A16 cells by MTT assay to IC50 for multidrug-resistant Plasmodium falciparum FCR-3. Type of data set: toxicity. An outline of the steps: (§1)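 HepG2-A16 human hepatoma cells were tested by MTT viability assay to give CC50. Blood-stage activity was measured against the multidrug-resistant P. falciparum FCR-3 strain by [3H]-hypoxanthine incorporation to give IC50. SI = CC50 HepG2 / FCR-3 IC50.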
On the technique in general: Tetrazolium dyes change colour on reduction, which living cells bring about.

Data set [2] deals with Plasmodium falciparum. The data set can be described thus: Antiplasmodial activity against multidrug-resistant Plasmodium falciparum FCR-3 by [3H]-hypoxanthine incorporation assay. Type of data set: functional, organism-based, FCR-3/Gambia. An outline of the steps: (§2)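 Blood-stage P. falciparum 3D7 and FCR-3 were tested by a modified [3H]-hypoxanthine incorporation assay. Chloroquine was the reference in all runs.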

A short description of data set [3]: Cytotoxicity against human HepG2A16 cells. Type of data set: cell-based.
For data set [4], the system named is Plasmodium falciparum. In words: Antiplasmodial activity against chloroquine-sensitive Plasmodium falciparum 3D7 by [3H]-hypoxanthine incorporation assay. Type of data set: functional, organism-based. An outline of the steps: as §2
Data set [5] can be described thus: Selectivity index, ratio of CC50 for human HepG2A16 cells to IC50 for multidrug-resistant Plasmodium falciparum FCR-3. Type of data set: toxicity. An outline of the steps: as §1
Data set [6] in a line: Cytotoxicity against human HepG2A16 cells by MTT assay. Type of data set: cell-based. The gist of the method: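 MTT viability assay on HepG2-A16 cells, giving CC50 values.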
Data set [7] deals with T1, HSP90 (Plasmodium falciparum 3D7) (UniProt Q8IL32).
T1 sequence (whole entry): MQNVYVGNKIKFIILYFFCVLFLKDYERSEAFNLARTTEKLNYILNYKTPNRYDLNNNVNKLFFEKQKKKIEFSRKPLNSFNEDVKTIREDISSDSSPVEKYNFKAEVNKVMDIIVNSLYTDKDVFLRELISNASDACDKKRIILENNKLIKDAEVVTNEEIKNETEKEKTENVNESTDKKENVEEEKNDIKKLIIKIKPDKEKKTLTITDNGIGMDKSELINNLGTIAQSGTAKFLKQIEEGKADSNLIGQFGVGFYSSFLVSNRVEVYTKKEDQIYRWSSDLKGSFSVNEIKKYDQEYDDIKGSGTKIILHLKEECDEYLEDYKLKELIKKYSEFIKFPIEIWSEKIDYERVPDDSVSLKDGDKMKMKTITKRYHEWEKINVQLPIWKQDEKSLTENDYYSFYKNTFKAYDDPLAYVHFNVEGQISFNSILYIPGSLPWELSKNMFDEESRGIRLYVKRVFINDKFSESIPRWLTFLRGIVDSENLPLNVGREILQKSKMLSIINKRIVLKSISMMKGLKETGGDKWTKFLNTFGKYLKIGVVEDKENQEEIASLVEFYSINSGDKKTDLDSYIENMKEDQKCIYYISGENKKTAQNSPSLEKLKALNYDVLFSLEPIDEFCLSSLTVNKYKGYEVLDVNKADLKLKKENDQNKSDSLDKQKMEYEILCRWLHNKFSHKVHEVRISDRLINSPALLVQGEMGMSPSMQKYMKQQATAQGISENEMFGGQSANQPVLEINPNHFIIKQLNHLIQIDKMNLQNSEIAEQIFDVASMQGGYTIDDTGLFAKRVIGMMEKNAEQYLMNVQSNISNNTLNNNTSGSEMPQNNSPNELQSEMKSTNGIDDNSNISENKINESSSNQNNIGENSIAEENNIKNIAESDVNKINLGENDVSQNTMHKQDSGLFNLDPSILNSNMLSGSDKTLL
In words: Binding affinity to Plasmodium falciparum HSP90 nucleotide binding domain by SPR analysis. An outline of the steps:
(§3)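 Purified PfHsp90 and PfGRP94 nucleotide-binding domains were amine-coupled to a CM5 chip (3000 and 7000 RU, respectively), with a blank reference surface. Seven compound concentrations (0.4 nM–1 mM) were injected in triplicate at 30 µL/min, 25 °C, in random order. Running buffer: 10 mM HEPES pH 7.4, 150 mM NaCl, 0.005% P20, 1% DMSO, 2 mM MgCl2. Kd came from double-referenced sensorgrams.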
Background: In SPR one partner is held on a chip, and binding of the other changes the refractive index at the surface.

For data set [8], the target named is T1, HSP90 (Plasmodium falciparum 3D7). In words: Binding affinity to Plasmodium falciparum HSP90 nucleotide binding domain at 0.5 mM by SYPRO orange dye based DSF analysis. An outline of the steps: (§4)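 Recombinant P. falciparum Hsp90 or GRP94 nucleotide-binding domain (0.05–0.2 mg/mL, optimized per protein) in 25 mM HEPES pH 7.5, 250 mM NaCl. Compound final concentration was 0.5 mM, with SYPRO Orange at 1:1000. Samples were heated from 18 to 90 °C at 1 °C/min. Tm was taken as the Boltzmann-fit inflection point. ΔTm = Tm with ligand minus Tm without, and shifts beyond ±1 °C were counted significant.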
On the technique in general: In DSF a fluorescence change marks the thermal transition of the protein.

Data set [9] deals with Plasmodium falciparum. In words: Binding affinity to Plasmodium falciparum GRP94 nucleotide binding domain by SPR analysis. An outline of the steps: as §3
Data set [10] concerns Plasmodium falciparum. The data set can be described thus: Binding affinity to Plasmodium falciparum GRP94 nucleotide binding domain at 0.5 mM by SYPRO orange dye based DSF analysis. An outline of the steps:
as §4

In data set [11] the test system is Plasmodium berghei. In words: Antiplasmodial activity against Plasmodium berghei ANKA infected in mouse assessed as inhibition of parasitemia at 50 mg/kg/day, po for 4 consecutive days starting from 2 hrs post infection by MSF assay relative to control. Type of data set: functional. The gist of the method: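 Swiss male mice (20 ± 2 g) infected ip with 10^7 P. berghei ANKA parasitized cells (day 0). Five per group dosed orally 2 h after infection and daily on days 0–3. Test compounds at 50 mg/kg/day in water:DMSO; chloroquine diphosphate at 3 mg/kg/day; vehicle controls. Parasitemia measured on day 4 by MSF assay; survival checked daily.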

Broadly, the IC50 is the concentration that gives 50% inhibition. A higher IC50 goes with weaker potency in that assay. By CC50 is commonly meant the concentration that lowers cell viability or growth by half. In the case of `O=[N+]([O-])c1ccc(N2CCC(NCCC(O)c3ccc(F)c4ccccc34)CC2)c(C(F)(F)F)c1` (single isomer, unassigned; (+)), the “Ratio CC50/IC50” value was 201 in data set [1] and 420 in [5]. The concentration for half-maximal inhibition (IC50) in data set [2] stood at 0.19 µM; in data set [4], 0.48 µM. The CC50 in data set [3] was 37.6 µM; in [6], 38.3 µM.
For the compound `COc1ccccc1N1CCN(CCC(O)c2ccc(F)cc2)CC1` (stereo in doubt; 66), the result in data set [7], in [8], in [9] and in data set [10] was inactive.
As for `N#Cc1ccc(N2CCC(NCCC(O)c3ccc(F)c4ccccc34)CC2)c(C(F)(F)F)c1` (stereo in doubt; (-)-72), the “Ratio CC50/IC50” value in data set [1] is 28; in [5] it was 11. Also, the IC50 was 0.39 µM in data set [2] and 0.28 µM in [4]. Also, the CC50 was 27.8 µM in [3] and 11 µM in [6].
As for `OC(CCN1CCN(c2ccccc2C(F)(F)F)CC1)c1ccc(F)c2ccccc12` (single isomer, unassigned; (+)), the “Ratio CC50/IC50” value in data set [1] was determined as 51. The IC50 in data set [2] stood at 0.21 µM; in [4], 0.54 µM. The figures for the CC50 in data set [3] (HepG2A16 cells) and in data set [6] were 36.1 µM and 10.8 µM, respectively. The selectivity ratio in [5] (HepG2A16 cells, read-out: Ratio CC50/IC50) was found to be 172.
Take `N#Cc1ccc(N2CCC(NCCC(O)c3ccc(F)c4ccccc34)CC2)c(C(F)(F)F)c1` (single isomer, unassigned; (+)): the figures for the “Ratio CC50/IC50” value in data set [1] and in data set [5] were 29 and 58, respectively. In addition, the results for the concentration for half-maximal inhibition (IC50) in data set [2] and in [4] were 0.65 µM and 5.72 µM, respectively. Also, the CC50 worked out at 79.9 µM in data set [3] and 18.8 µM in data set [6].
Turning to `Nc1ncnc2c1ncn2[C@@H]1O[C@H](COP(=O)(O)OP(=O)(O)O)[C@@H](O)[C@H]1O`, the result in data set [8] and in data set [10] was Active.
On to `N#Cc1ccc(N2CCC(NCCC(O)c3ccc(F)c4ccccc34)CC2)c(C(F)(F)F)c1` (stereo in doubt; 72), for which the outcome in data set [7], in data set [8], in [9] and in data set [10] was inactive.
For `COc1ccccc1N1CCN(CCC(O)c2ccc(F)cc2)CC1` (single isomer, unassigned; (-)), the results for the “Ratio CC50/IC50” value in data set [1] and in [5] were 22 and greater than 219.9, respectively. The IC50 came to 0.66 µM in data set [2] and 1.24 µM in [4]. In data set [6], this compound returned a CC50 of 14.3 µM.
For the compound `O=[N+]([O-])c1ccc(N2CCC(NCCC(O)c3ccc(F)c4ccccc34)CC2)c(C(F)(F)F)c1` (stereo in doubt; 8), the result in data set [7], in data set [8], in data set [9] and in [10] was inactive.
For `OC(CCN1CCN(c2ccccc2C(F)(F)F)CC1)c1ccc(F)c2ccccc12` (stereo in doubt; 55), the outcome in data set [7], in data set [8], in data set [9] and in data set [10] was inactive. Further, the inhibition result in [11] is “inactive”.
`OC(CCN1CCN(c2ccccc2C(F)(F)F)CC1)c1ccc(F)c2ccccc12` (single isomer, unassigned; (-)): the “Ratio CC50/IC50” value in data set [1] amounted to 91; in [5], 308. Further, the IC50 turned out to be 0.2 µM in data set [2] and 0.88 µM in data set [4]. For the same compound, the half-maximal cytotoxic concentration (CC50) in [3] stood at 61.5 µM; in data set [6] it was 18.2 µM.
In the case of `O=[N+]([O-])c1ccc(N2CCC(NCCC(O)c3ccc(F)c4ccccc34)CC2)c(C(F)(F)F)c1` (single isomer, unassigned; (-)), the entries for the “Ratio CC50/IC50” value in [1] and in data set [5] were 23 and 32, respectively. Also, the IC50 in [2] came to 0.87 µM; in data set [4] it was 1.79 µM. The CC50 in data set [3] is 4.13 µM; in [6], 20 µM.
With `Nc1ncnc2c1ncn2[C@@H]1O[C@H](COP(=O)(O)OP(=O)(O)OP(=O)(O)O)[C@@H](O)[C@H]1O`, the outcome in [8] and in [10] was Active.
In the case of `COc1ccccc1N1CCN(CCC(O)c2ccc(F)cc2)CC1` (single isomer, unassigned; (+)), the “Ratio CC50/IC50” value is on record as 8 in [1] and greater than 11.8 in data set [5]. The IC50 in data set [2] came out at 12.2 µM; in [4] it was 28.7 µM. Also, the 50% cytotoxic concentration (CC50) is greater than 145 µM in data set [3] (HepG2A16 cells) and 96 µM in [6].
